Sampled rows, rich in hits. Any-hit rate of the full collection: about 1.4%.
SR-BI DiI inh = inhibitors of SR-BI mediated HDL lipid uptake, primary screen, ldlA[mSR-BI] cells, fluorescence, single point | Scavenger receptor class B member 1 (Mus musculus), Q61009 | ldlA[mSR-BI] CHO cells, DiI-HDL uptake fluorescence, 3 h | inhibition, % at 12.5 µM | 320,000 tested, 0.96% active | AID 488896, 2010;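 active = mean replicate inhibition of at least 70% and a set share of replicates each scoring 70 or more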;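 note: 0% = median of neutral control wells and 100% = median of positive control wells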
Vif imaging = HIV Vif self-association inhibitors, primary screen, imaging, HEK293T, single point; 340,000 tested, 0.35% active; inhibition, % at 7.49 µM; HEK293T cells, Vif self-association by quenched fluorescence, 24 h; AID 602346, 2012; in the data active = inhibition above about 50%, passing the limit was not always enough
SR-BI uptake up = activators of SR-BI mediated DiI-HDL uptake, primary screen, ldlA[mSR-BI] CHO cells, DiI fluorescence; 3 h; 100 = double the neutral-control signal; activation, % at 12.5 µM; 320,000 tested, 0.096% active;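 active = mean replicate activation of at least 60% and every replicate at or above 60%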;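 note: 0% = median plate neutral-control signal and 100% = twice that signal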
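Assay system: LDL receptor-deficient CHO ldlA cells overexpressing murine SR-BI / Medium: BSA-supplemented, HEPES-buffered Ham's F12, pH 7.4 / Probe or stimulus: DiI-labelled HDL at 10 µg/mL final / Timing: compound with DiI-HDL co-incubation, 3 h at 37 °C / Technique: bottom-read cell fluorescence after medium removal, ex 550/em 595 nm / Measure: HDL uptake via cellular fluorescence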
PKA-R2B act = activators of PKA-R2B holoenzyme, primary screen, biochemical, fluorescence polarization, Cy5-IP20, human; activation, % at 11.4 µM; 340,000 tested, 0.079% active; cAMP-dependent protein kinase catalytic subunit beta (Homo sapiens) + cAMP-dependent …; PKA-R2B holoenzyme dissociation; R2B truncated from residue 108, S112A mutant; 0% DMSO only, 100% 113 µM cGMP;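 active = activation above a cutoff set at the mean over all compounds plus 3 SD, cut at about 18% in these data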;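 note: higher means more holoenzyme dissociation and a rise in polarization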
Target sequence (P31323 whole entry, looked up, other chains not shown, the tested form may be a part): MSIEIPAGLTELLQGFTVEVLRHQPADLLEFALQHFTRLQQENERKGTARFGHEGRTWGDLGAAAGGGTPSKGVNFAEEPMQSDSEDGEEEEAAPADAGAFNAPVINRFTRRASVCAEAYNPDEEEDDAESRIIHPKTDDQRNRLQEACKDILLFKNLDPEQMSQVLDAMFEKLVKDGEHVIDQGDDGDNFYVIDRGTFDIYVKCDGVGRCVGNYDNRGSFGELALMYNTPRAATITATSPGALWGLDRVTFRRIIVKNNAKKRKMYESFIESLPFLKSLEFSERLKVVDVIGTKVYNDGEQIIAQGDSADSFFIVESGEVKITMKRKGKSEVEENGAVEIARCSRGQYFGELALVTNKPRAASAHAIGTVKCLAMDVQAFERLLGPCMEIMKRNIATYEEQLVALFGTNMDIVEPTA
PKA-R1A activ = activators of PKA-R1A holoenzyme, primary screen, biochemical, fluorescence polarization, Cy5-IP20, bovine R1A, mouse PKAc; cAMP-dependent protein kinase type I-alpha regulatory subunit (Bos taurus) + …; PKA-R1A dissociation; scaled: DMSO 0%, 113 µM cGMP 100%; activation, % at 11.4 µM; 340,000 tested, 0.083% active; AID 504707, 2011;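 active = percent activation above the mean of all tested compounds plus 3 SD, cut at about 19% in these data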;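 note: higher means more PKAc released from R1A so a rise in polarization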
Starred values were filed as active, the others as inactive; i = inactive; ? = inconclusive; · = no result given.

SMILES	SR-BI DiI inh	Vif imaging	SR-BI uptake up	PKA-R2B act	PKA-R1A activ
CCCCN1C2=C(C(=O)CCC2)C(c2ccc(Cl)c(Cl)c2)C2=C1c1ccccc1C2=O (centres undefined)	85.3*	·	-85.3	-5.4	4.8
CC(C)N(Cc1ccccc1)C(=S)Nc1ccccc1F	·	-4.8	·	·	·
CC(C)c1ccc(N(CCc2ccccn2)C(=O)C(C)(C)C)cc1	·	-8.1	·	-13.8	1.1
C=CCn1c(O)c(C2=c3ccccc3=NC2=O)c2ccccc21	-22.0	6.2	22.0	-11.0	-0.7
CSc1ccc(OC2(C)CCN(Cc3cc4ccccc4o3)C2)cc1 (centres undefined)	·	1.8	·	·	·
COc1ccc(CC(=O)Nc2ccc(-c3noc(-c4ccccc4OC)n3)cc2)cc1	56.9	17.0	-56.9	-2.8	9.6
CCCOc1ccc(-c2c(C(=O)N/N=C/c3cccs3)nnn2-c2nonc2N)cc1	73.3*	-7.8	-73.3	-9.0	-7.7
COc1ccccc1NS(=O)(=O)c1cc([N+](=O)[O-])ccc1N/N=C/c1c[nH]c2ccccc12	83.4*	i	-83.4	2.6	-5.2
COc1ccc(C2=Nn3c(nnc3-c3ccccc3OC)SC2)cc1OC	-9.1	55.0*	9.1	-9.1	-3.9
CCC(C)Sc1ccc([C@H]2N[C@@](CC(C)C)(C(=O)OC)[C@H]3C(=O)N(C)C(=O)[C@@H]23)cc1 (some centres undefined)	78.5*	6.8	-78.5	1.7	2.3
O=C(O)C1C2CCC(C2)C1C(=O)NCc1ccco1 (centres undefined)	1.8	-4.7	-1.8	10.1	2.1
Cc1cccc(NC(=O)C2CCN(S(=O)(=O)c3c(C)c(C)cc(C)c3C)CC2)n1	72.8*	·	-72.8	-11.2	-4.2
O=C(NC1CCCCC1)C(c1cc2ccccc2o1)N1CCOCC1 (centres undefined)	·	-3.2	·	·	·
CCC1(C(=O)OC)NC(c2ccco2)C2C(=O)N(c3ccc(C)cc3)C(=O)C21 (centres undefined)	-157.8	5.5	157.8*	0.9	-8.1
COc1ccc(OC)c(NC(=O)CCCNC(=O)Cn2cnc3sc(C)c(C)c3c2=O)c1	77.3*	-14.9	-77.3	-2.2	2.2
Cc1[nH]c2ccccc2c1/C=N/Nc1nc(N2CCCCC2)nc(N2CCCCC2)n1	90.6*	-3.4	-90.6	-9.2	5.1
COc1ccc(NC(=O)c2ccccc2Cl)c(NC(=O)c2ccco2)c1	14.7	-3.3	-14.7	-2.2	-5.8
N#Cc1c(NC(=O)CSC2=NCCS2)sc2c1CCCC2	81.9*	-3.0	-81.9	14.8	10.3
Cc1cccc(NC(=O)C2CCN(S(=O)(=O)c3c(C)nn(C)c3C)CC2)n1	·	-10.1	·	5.6	-1.7
O=C(N/N=C\c1cc([N+](=O)[O-])ccc1N1CCOCC1)c1ccccn1	6.0	10.2	-6.0	-4.5	5.2
Oc1c(N=Nc2ccccn2)ccc2ccccc12	134.4*	3.4	-134.4	-1.1	1.8
Cc1cc(NC(=O)c2ccc(C)s2)n(-c2nc3ccccc3[nH]2)n1	71.6*	-1.4	-71.6	-4.9	-11.9
Cc1cc(NC(=O)/C=C/c2ccc(F)cc2)n(-c2nc3ccccc3[nH]2)n1	64.7	-1.2	-64.7	-13.4	8.5
COc1ccc(C(=O)Nc2sc3c(c2C#N)CCN(C(C)=O)C3)cc1	76.0*	-11.1	-76.0	-8.2	8.1
O=C1c2ccccc2-c2cc(Br)ccc2NC1O (centres undefined)	·	?	·	3.6	0.6
SMILES	SR-BI DiI inh	Vif imaging	SR-BI uptake up	PKA-R2B act	PKA-R1A activ
COc1ccc(OC)c(N(CC(=O)N2CCOCC2)S(C)(=O)=O)c1	20.5	-5.6	-20.5	-3.8	-3.2
O=C(c1ccccc1O)N1N=C(C(F)(F)F)CC1(O)c1ccc([N+](=O)[O-])cc1 (centres undefined)	71.2*	-6.4	-71.2	4.0	-3.1
CCN(CC)CCCNC(=O)CSc1nc(-c2ccc(F)cc2)cc(C(F)(F)F)n1	85.7*	-1.8	-85.7	-6.6	-10.1
CN(C)CC/C=C1\c2ccccc2COc2ccccc21	-1.8	13.1	1.8	-2.3	4.5
C=CCSc1nnc(NC(=O)c2cccc(S(=O)(=O)N(C)c3ccccc3)c2)s1	5.2	-8.4	-5.2	-12.5	-11.0
COc1cc(/C=C/C(=O)OCC(=O)N2CCCc3ccccc32)ccc1O	22.1	67.8*	-22.1	2.2	-10.2
N#CC(C#N)=C1c2cc(S(=O)(=O)NCCO)ccc2-c2ccc(S(=O)(=O)NCCO)cc21	-197.2	-10.9	197.2*	-1.9	-1.7
CC1=C(C(=O)Nc2ccccc2)C(c2cccnc2)n2ncnc2N1 (centres undefined)	-20.3	-2.9	20.3	-14.3	-10.7
Oc1ccccc1C=NNC(=S)Nc1ccc(F)cc1	100.8*	-8.2	-100.8	3.2	-2.1
Cc1cc(C)n2nc(SCCC(=O)NCc3ccccc3)nc2n1	-18.2	-3.3	18.2	6.3	-0.4
C[C@H]1CN(C2CCCCC2)C(=O)[C@@H]1CC(=O)Nc1ccc(Br)cc1	·	?	·	-15.5	-4.2
O=C(NCc1ccco1)/C(=C\C=C\c1ccccc1)NC(=O)c1ccccc1Br	32.3	2.7	-26.3	-6.9	-10.2
CCCCNC(=O)CN1C(=O)NC(CCc2ccccc2)C1=O (centres undefined)	-17.9	7.4	17.9	-8.2	-9.9
O=C(Nc1ccccc1C(=O)O)c1cccc(C(=O)Nc2ccccc2C(=O)O)c1	-28.8	110.1*	28.8	5.5	-8.5
COc1ccccc1Nc1nc(C)cs1	17.7	1.0	-17.7	-7.6	-3.1
COc1cc(C(=O)N2CCCc3ccccc32)cc(OC)c1OC	30.0	·	-30.0	0.3	-6.6
O=C(N/N=C/c1c(O)ccc2ccccc12)c1cccc(C(F)(F)F)c1	137.4*	2.8	-137.4	6.2	-1.6
Cc1nc(C(=O)Nc2cc(F)cc(Cl)c2)sc1C1(C)CC(c2ccccc2)=NO1 (centres undefined)	79.8*	·	-79.8	2.2	9.4
Cc1nn(-c2ccccc2)c(N2CCCC2)c1/C=N/NC(=S)Nc1ccccc1C(F)(F)F	57.4	-9.4	-57.4	-1.8	3.3
COc1cc(/C=N/NC(=O)c2cc3ccccc3cc2O)ccc1OCCN1CCCCC1	77.4*	-2.8	-77.4	-9.8	-4.3
COc1ccc(-c2c(C)nn3c(NC4CCCC4)cc(C)nc23)cc1OC	4.2	7.5	-4.2	11.0	-1.7

Screening results: PubChem, several laboratories
